The campaign covered roughly 210,000 compounds. About 220 (0.1%) were called active. The sample holds actives, similar compounds and a random draw of the others, so the mix is not that of the screen. Unmarked numbers belong to inactive results.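 How the source made its calls: active means signal enhancement of 30% or more; inactive means the rest.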

E3 ubiquitin-protein ligase Mdm2 (Homo sapiens), sequence (Q00987 whole entry, looked up, the tested form may be a part): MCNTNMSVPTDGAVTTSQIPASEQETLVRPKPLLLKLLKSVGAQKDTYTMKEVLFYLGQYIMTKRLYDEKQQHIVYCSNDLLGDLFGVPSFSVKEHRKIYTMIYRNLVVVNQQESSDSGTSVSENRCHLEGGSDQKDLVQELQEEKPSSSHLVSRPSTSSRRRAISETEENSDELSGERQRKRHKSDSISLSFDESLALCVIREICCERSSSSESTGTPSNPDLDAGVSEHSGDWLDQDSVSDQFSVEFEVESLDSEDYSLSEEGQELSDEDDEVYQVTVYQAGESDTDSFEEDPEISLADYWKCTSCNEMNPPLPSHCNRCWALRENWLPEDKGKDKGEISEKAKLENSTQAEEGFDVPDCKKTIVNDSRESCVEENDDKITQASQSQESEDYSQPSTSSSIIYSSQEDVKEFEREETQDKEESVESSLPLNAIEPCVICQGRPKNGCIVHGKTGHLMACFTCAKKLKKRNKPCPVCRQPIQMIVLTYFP

In this experiment the target is E3 ubiquitin-protein ligase Mdm2 (Homo sapiens) (UniProt Q00987). Briefly: MDM2-luciferase reporter signal enhancers, primary screen, MDM2 E3 ligase inhibitor project, cell-based, luminescence, 1536-well (AID 1230).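 Further: luminescence tracks abundance of the self-degrading MDM2-luciferase fusion protein; higher signal means inhibition of MDM2 E3 ligase activity.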 The note with it: cell-based MDM2 ubiquitination luciferase reporter, 2 h; at 5 µM; active compounds read high; 0 = plate control, 100 = twice control, blank-subtracted. A digest of the protocol:
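System: stable MDM2–luciferase fusion reporter cells / Input: 2000 cells seeded into each well / Schedule: 4 h settle plus 2 h compound, 37 °C / Compound: single-point 5 µM / Buffer or medium: cells held in DMEM / Benchmarks: control and blank well means / Evaluation: percent signal gain over controls, blank-subtracted / Measured by: luciferase luminescence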
(In general: A reporter such as luciferase makes a cellular process visible.)
On to `Cn1ccc(=NC=C(C#N)C#N)c2ccccc21`, for which the signal enhancement is 30.3% (active).

Turning to `COC(=O)C1=C(N)Oc2cc(C)[nH]c(=O)c2C1c1ccc(Cl)cc1` (configuration not stated), the signal enhancement is -10.2%.

As for `Cc1nc(/N=C(\N)NC(=O)NC2CCCCC2)nc2ccccc12`, the signal enhancement was -4.72%.

On to `Cn1nccc1NC(=O)Nc1ccc(OC(F)(F)F)cc1`, for which the signal enhancement is -5.96%.

On to `O=C1NC[C@@H](Cc2ccc(O)cc2)N(CCc2cccc(F)c2)C1=O`, for which the signal enhancement was 10.9%.

Turning to `O=C(Oc1ccccc1C(=S)N1CCCCC1)c1cc([N+](=O)[O-])cc([N+](=O)[O-])c1`, the signal enhancement is -1.87%.

`CCCN(CCC)C(=S)Nc1cc(C(=O)OC)ccc1C(=O)OC`: the signal enhancement was 39.1% (active).

With `Cc1cccc(-[n+]2c(-c3cccc(Br)c3)[nH]c3nc4ccccc4nc32)c1`, the signal enhancement is -76.7%.

Turning to `CC(C)(C)c1cc(P(=O)(c2ccccc2)c2ccccc2)ccc1O`, the signal enhancement was -14%.

Turning to `O=C(NCCC1=CCCCC1)c1ccc(Cl)c([N+](=O)[O-])c1`, the signal enhancement is 59.6% (active).

Take `O=C(CCC(=O)OCc1ccc(Cl)cc1)Nc1ccccc1`: the signal enhancement is -8.79%.

Regarding `Cc1cc(=O)oc2cc(OCCC[n+]3ccccc3)ccc12`, the signal enhancement is -9.35%.

For the compound `O=C(NN1C(=O)C2C(C1=O)C1C=CC2C12CC2)c1ccccc1Cl` (configuration not stated), the signal enhancement was -6.98%.

For `CCS(=O)(=O)Nc1cc(C(=O)OC)ccc1C(=O)OC`, the signal enhancement is -8.23%.

Regarding `Cc1onc(-c2c(Cl)cccc2Cl)c1C(=O)NNC(=O)c1c(-c2c(Cl)cccc2Cl)noc1C`, the signal enhancement was -1.5%.

Turning to `COc1ccc(OC)c(NC(=O)N[C@H](Cc2ccccc2)C(=O)NN)c1`, the signal enhancement is -4.05%.

For `CCOC(=O)c1c(NC(=S)NC)sc2c1CCCC2`, the signal enhancement is -8.08%.

For `C/C(=N\NC(N)=S)c1cccnc1`, the signal enhancement was 54.3% (active).

`CCCN(c1ccc(C)cc1)c1nc(=O)c2cccnc2s1`: the signal enhancement was -10%.

With `Clc1ccc(C[n+]2cc(-c3ccc(Cl)cc3)n3c2CCC3)cc1`, the signal enhancement is -12.4%.

Consider `CC(=O)N1N=C(c2ccncc2)OC1(Cc1ccccc1)Cc1ccccc1`, for which the signal enhancement was -11.4%.

`CCc1cc2c(=O)c(-c3nc4ccccc4n3C)c(CCCC(=O)O)oc2cc1OC(=O)C(C)(C)C`: the signal enhancement is 32.3% (active).

As for `O=S(=O)(c1ccc(NC(=S)NN=C(C2CC2)C2CC2)cc1)N1CCOCC1`, the signal enhancement is -6.04%.

As for `OC(c1nnc(-c2ccccc2)o1)c1cccs1` (configuration not stated), the signal enhancement is 31.9% (active).

Regarding `Clc1ccc(C[n+]2cc(-c3ccccc3)n3c2CCC3)cc1`, the signal enhancement is -18.4%.

For `O=S(=O)(c1ccccc1)N1CN(Cc2ccc(F)cc2)c2nc3ccccc3nc21`, the signal enhancement was -0.23%.

As for `COc1ccc(NC(=S)Nc2ccccc2Cl)cn1`, the signal enhancement was -15.3%.

Regarding `CS(=O)(=O)c1ccc2nnn(OCC(=O)Nc3cccc(C#N)c3)c2c1`, the signal enhancement was -16.9%.

Take `CCOC(=O)/C=C/CN(C(=O)OC(C)(C)C)S(=O)(=O)N1CC=CC1`: the signal enhancement is 1.19%.

Consider `Cc1ccc2c(C)c(C(=O)N3CCC(N4CCC(C(=O)NC5CC5)CC4)CC3)oc2c1`, for which the signal enhancement was -9.89%.

Take `Nc1ccccc1SC(C[N+](=O)[O-])c1ccccc1` (configuration not stated): the signal enhancement was -3.83%.

In the case of `COc1ccc(COCCN2CCN(S(=O)(=O)c3ccccc3)CCC2=O)cc1`, the signal enhancement is 16.8%.

As to `CCNc1nc(NCC)nc(N/N=C/c2ccc(O)c(OC)c2)n1`, the signal enhancement was -10%.

With `Cc1noc(C)c1-c1nc(CSc2ccc(Cl)cc2)no1`, the signal enhancement was -16.2%.

Regarding `Cn1c(C(=O)NCCCN2CCCCC2)cc2sccc21`, the signal enhancement was -19.5%.

Regarding `FC(F)(F)c1nc(-c2ccccc2)ncc1-c1nnnn1-c1ccccc1`, the signal enhancement was -9.19%.

Turning to `COc1c(N2CCN(C(=S)Nc3ccccc3F)C(C)C2)c(F)cc2c(=O)c(C(=O)O)cn(C3CC3)c12` (configuration not stated), the signal enhancement is 0.25%.

Regarding `CCO[C@@H]1OC(C(=O)NC2CC2)=C[C@H](C)[C@H]1CCCO`, the signal enhancement is -12.6%.

Consider `Cc1ccc(NC(=O)OCc2cncs2)cc1`, for which the signal enhancement is -21.3%.

As to `O=C(CSc1nnnn1-c1ccc(O)cc1)c1ccc(F)cc1`, the signal enhancement was -12.1%.

On to `COCc1cc(=O)oc2cc(NS(=O)(=O)c3ccc(C)cc3)ccc12`, for which the signal enhancement was -14.3%.

Turning to `CC(=O)c1ccc2c(c1)OCCOCCOc1ccc(C(C)=O)cc1OCCOCCO2`, the signal enhancement is -8.95%.

With `COc1cccc(C2Nc3cccc4cccc(c34)N2)c1`, the signal enhancement was -2.34%.

In the case of `Cc1cccc(N2CCN(Cc3nc(C4CC4)no3)CC2)n1`, the signal enhancement was 2.81%.

As to `Nc1ccc(-c2nnc(-c3ccc(-c4ccccc4)cc3)o2)cc1`, the signal enhancement was -17.1%.

In the case of `COc1ccc(/C=N/NS(=O)(=O)c2ccc(NC(C)=O)cc2)cc1`, the signal enhancement was -14.4%.

Turning to `CN(Cc1nc(-c2cnccn2)no1)Cc1n[nH]c2c1CCCCC2`, the signal enhancement is -8.5%.

With `COCCn1c(=NC(=O)c2ccccc2[N+](=O)[O-])sc2cc(S(C)(=O)=O)ccc21`, the signal enhancement is -5.21%.

With `CC(=O)c1ccc(S(=O)(=O)N2CCN(C(=O)/C=C/c3ccc4ccccc4n3)CC2)cc1`, the signal enhancement is -8.84%.

Turning to `COc1cc(C=O)ccc1Oc1nnnn1-c1ccccc1`, the signal enhancement is -12.6%.

Take `S=C(NNC(=S)NC1CC2CCC1C2)NC1CC2C=CC1C2` (configuration not stated): the signal enhancement is -3.28%.

As for `O=C(CCCCCN1C(=O)c2cccc3cccc(c23)C1=O)NCc1ccco1`, the signal enhancement is -8.79%.

`CCOC(=O)C(=CNNc1ccsc1C(=O)OC)C(=O)OCC`: the signal enhancement is -27.3%.

Turning to `O=C(CNCc1ccc(Cl)cc1)Nc1cccc(C(=O)O)c1`, the signal enhancement is 35.7% (active).

In the case of `CCn1c(SCC(=O)N/N=C/c2ccncc2)nc2ccccc21`, the signal enhancement was -15.7%.

For the compound `COc1ccc(OC)c(-n2c(-c3ccn[nH]3)n[nH]c2=S)c1`, the signal enhancement is -7.17%.

With `O=C(NC(=O)c1cc(OCC(F)(F)F)ccc1OCC(F)(F)F)Nc1ccccc1`, the signal enhancement was -3.24%.

As to `COCCNc1nc(-c2ccccc2)nc2c1oc1ccccc12`, the signal enhancement is -11.4%.

As to `CSc1sc(C(=O)NC(=O)NCc2cccnc2)c(C)c1-c1ccon1`, the signal enhancement was -12.8%.

For the compound `CCS(=O)(=O)c1cc([N+](=O)[O-])c(Sc2ccccc2N)s1`, the signal enhancement is -43.9%.

Turning to `O=C(CCc1ccccc1)NNc1ccc(F)cc1`, the signal enhancement was -12.4%.

For `CC(C)CCNC(=O)C1CCC(CNc2c(N3CCC(C)CC3)c(=O)c2=O)CC1` (configuration not stated), the signal enhancement was -5.11%.

In the case of `S=c1[nH]nc(-c2cccs2)n1/N=C/c1cn(-c2ccccc2)nc1-c1ccc(Cl)cc1`, the signal enhancement was -7.25%.

With `CN(c1ccc(C(=O)NCCC2=CCCCC2)cc1)S(C)(=O)=O`, the signal enhancement was -36.2%.

As for `COc1ccccc1OCC(=O)O/N=C(\N)c1ccccn1`, the signal enhancement was -10.7%.

For the compound `CSc1nnc(SCc2nc3sc(C(=O)O)c(C)c3c(=O)[nH]2)s1`, the signal enhancement is -16.2%.

`Cc1cc(OC(=O)c2ccccc2)c([N+](=O)[O-])c(=O)[nH]1`: the signal enhancement was 39.8% (active).

For the compound `O=C(NCCCn1ccnc1)C(=O)NCC1OCCN1S(=O)(=O)c1cc(F)ccc1F` (configuration not stated), the signal enhancement was -1.11%.

Regarding `CC(C)(C)c1cc(NC(=O)NN2CCOCC2)nn1-c1c(Cl)cc(Cl)cc1Cl`, the signal enhancement is -17.5%.

Regarding `CCC1(C)Cc2c(sc3nc(SC)[nH]c(=O)c23)CO1` (configuration not stated), the signal enhancement was -9.94%.

In the case of `CC(C)COC(=O)n1c(=O)oc2ccc(S(=O)(=O)N3CCCCC3)cc21`, the signal enhancement is -7.89%.

Turning to `COc1ccc(/C=C/C(=O)Nc2ccc(C34CC5CC(CC(O)(C5)C3)C4)cc2)cc1OC`, the signal enhancement was 45.6% (active).

With `O=C(CCN1C(=O)c2ccccc2C1=O)NNC(=O)c1ccc(Cl)cc1Cl`, the signal enhancement was -8.02%.

On to `Clc1cccc(CN2COc3c(cc(Cl)c4cccnc34)C2)c1`, for which the signal enhancement was 46.8% (active).

Take `COc1ccc2c(CC(=O)OCC(=O)NC(N)=O)coc2c1`: the signal enhancement was 0.56%.

As to `O=C(Nc1nnc(-c2ccc(Cl)cc2)o1)c1ccccc1Br`, the signal enhancement was 108% (active).

Consider `Cc1nc(-c2ccccc2)sc1-c1nnc(C2CC2)o1`, for which the signal enhancement was -9.04%.

`CCOC(=O)CN(C(=O)COc1nc(C)cc(C)c1C#N)c1ccc(Cl)cc1`: the signal enhancement was -12.8%.

Turning to `CCOC(=O)CC1C(=O)NCCN1c1nc2c(C)cccn2c(=O)c1/C=C1\SC(=S)N(C(C)CC)C1=O` (configuration not stated), the signal enhancement was -24.8%.

Turning to `COc1ccc(OCC(O)CNCCNc2nccc(C(F)(F)F)n2)cc1` (configuration not stated), the signal enhancement was -12.4%.

Regarding `CCNC(=O)CCc1nc(-c2ccc(C)cc2)no1`, the signal enhancement is 8.03%.

Take `CCOC(=O)CNC(=O)CSc1nnnn1-c1cc(C)ccc1C`: the signal enhancement is 16.5%.

As for `CCCN(CCC)c1ccc(C(O)c2nnc(-c3ccccc3)o2)cc1` (configuration not stated), the signal enhancement was -18.3%.

Turning to `CCCc1nc2oc3c(=O)[nH]cnc3c2c2c1COC(C)(C)C2`, the signal enhancement was 1.7%.

`CC1CN(c2nc(Nc3ccccc3)nc(N)c2[N+](=O)[O-])CC(C)O1` (configuration not stated): the signal enhancement is -20.6%.

Consider `COc1ccc(CCNC(=O)C(=O)Nc2ccc3nc4n(c(=O)c3c2)CCCCC4)cc1OC`, for which the signal enhancement is 3.62%.

Take `COc1ccc(NC2=CC(=S)NC(C)(C)C2)cc1`: the signal enhancement is -2.53%.

For the compound `CCOC(=O)Cn1c(N)c(C(=O)OC)sc1=S`, the signal enhancement is -0.11%.

Turning to `O=S(=O)([N-]c1nc2ccccc2nc1-[n+]1ccc(Cc2ccccc2)cc1)c1ccc(Br)s1`, the signal enhancement is -17.8%.

Consider `CC(=O)N(OCc1ccc(OC(C)C)c(Cl)c1)C(C)=O`, for which the signal enhancement is -12.5%.

On to `COc1ccc(CCNC(=O)C2CC3Cn4c(nc5cc(C)c(C)cc54)C3N2C)cc1` (configuration not stated), for which the signal enhancement was 13%.

Turning to `Cc1noc(C)c1COC(=O)COc1ccc(-c2ccccc2)cc1`, the signal enhancement was -6.72%.

For `Fc1ccc(Nc2nnns2)cc1`, the signal enhancement is -6.61%.

Take `O=c1cc(CCl)nc2scc(-c3ccccc3)n12`: the signal enhancement is -0.33%.

With `O=C(Nc1ccc(N2CCOCC2)nc1)c1c(F)cccc1F`, the signal enhancement is -15%.

Take `COc1ccccc1NC(=O)c1cc(Cl)nc2ccccc12`: the signal enhancement is -12.4%.

With `C/C(=N\NC(N)=S)c1ccncc1`, the signal enhancement is -0.15%.

The values above are taken from PubChem BioAssay AID1230 (PCMD, 2008).
